In PMC3037833 (Angewandte Chemie (International ed. in English), 2010) one finds Ki and Kd data, which are given here for eight molecules.

Assay [1] has as its target T1, N1P1 (NHERF1 PDZ domain 1) (Homo sapiens, UniProt O14745).
T1 sequence (O14745 14-94 limits assumed): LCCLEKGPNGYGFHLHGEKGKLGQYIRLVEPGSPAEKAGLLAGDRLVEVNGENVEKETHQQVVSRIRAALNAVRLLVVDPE
The assay can be described thus: Fluorescence polarization. It counts as binding. In outline:
(§1)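 Test peptides were assayed by fluorescence polarization inhibition for binding to the isolated PDZ domain; the same format was applied across the five CFTR-associated PDZ domains.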

The target in assay [2] is N2P2 (NHERF2 PDZ domain 2) (Homo sapiens, UniProt Q15599). The assay can be described thus: Fluorescence polarization. In kind it is binding.
Assay [3] has as its target T2, N1P2 (NHERF1 PDZ domain 2) (Homo sapiens, UniProt O14745).
T2 sequence (O14745 154-234 limits assumed): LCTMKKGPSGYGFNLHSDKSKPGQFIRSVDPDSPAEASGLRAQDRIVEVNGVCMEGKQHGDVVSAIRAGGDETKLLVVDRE
The assay can be described thus: Fluorescence polarization. In kind it is binding. In outline: as §1
In general terms: In fluorescence polarisation assays a small probe gives low polarisation when free and higher when bound to something large.

For assay [4], the target named is N2P1 (NHERF2 PDZ domain 1) (Homo sapiens, UniProt Q15599). The assay can be described thus: Fluorescence polarization. It counts as binding.
The target of the next assay is T3, F*-iCAL36.
T3 chain: fluorescein-ANSRWPTSII
The assay can be described thus: fluorescence polarization.

Another assay addresses T4, SSR510 (Homo sapiens).
T4 chain: ANGLMQTSKL
The assay can be described thus: fluorescence polarization competition.

A further assay addresses T5, iCAL056 (N-terminal cysteine on peptide).
T5 chain: MQTSKI
The assay can be described thus: fluorescence polarization competition.

For a further assay, the target named is T6, SSR56 (Homo sapiens, N-terminal cysteine on peptide).
T6 chain: MQTSKL
The assay can be described thus: fluorescence polarization competition.

Another assay concerns the target T7, CFTR10 (Homo sapiens).
T7 chain: TEEEVQDTRL
The assay can be described thus: fluorescence polarization competition.

In another assay the target is T8, iCAL366 (N-terminal cysteine on peptide).
T8 chain: WPTSII
The assay can be described thus: fluorescence polarization competition.

In a further assay the target is T9, iCAL368.
T9 chain: SRWPTSII
The assay can be described thus: fluorescence polarization competition.

A further assay deals with T10, iCAL3610.
T10 chain: ANSRWPTSII
The assay can be described thus: fluorescence polarization competition.

Another assay deals with T11, iCAL356 (N-terminal cysteine on peptide).
T11 chain: WQTSII
The assay can be described thus: fluorescence polarization competition.

Another assay has as its target T12, iCAL066 (N-terminal cysteine on peptide).
T12 chain: MQTSII
The assay can be described thus: fluorescence polarization competition.

Where two headings read alike, the source gives them in different places. No end group written: not given here.

As for `CC[C@H](C)[C@H](NC(=O)[C@@H](NC(=O)[C@H](CO)NC(=O)[C@@H](NC(=O)[C@@H]1CCCN1C(=O)[C@H](Cc1c[nH]c2ccccc12)NC(=O)[C@H](CCCNC(=N)N)NC(=O)[C@H](CO)NC(=O)[C@H](CC(N)=O)NC(=O)[C@H](C)N)[C@@H](C)O)[C@@H](C)CC)C(=O)O` [iCAL36_10], the Ki in [1] was over 5000 µM; in assay [2], over 3000 µM; in [3] it was over 5000 µM; in assay [4], over 5000 µM.
As to `CSCC[C@H](NC(=O)[C@H](CC(C)C)NC(=O)CNC(=O)[C@H](CC(N)=O)NC(=O)[C@H](C)N)C(=O)N[C@@H](CCC(N)=O)C(=O)N[C@H](C(=O)N[C@@H](CO)C(=O)N[C@@H](CCCCN)C(=O)N[C@@H](CC(C)C)C(=O)O)[C@@H](C)O` [SSR5_10, reference compound], the Ki was 24.5 ± 1.9 µM in assay [1] (SD), 19.8 ± 2.7 µM in assay [2] (SD), 130 ± 48 µM in assay [3] (SD) and 38.6 ± 7.7 µM in assay [4] (SD).
On to SRWPTSII [iCAL36_8], for which the Ki in assay [1] is over 5000 µM; in assay [2] (SD) it was 433 ± 154 µM; in [3], over 5000 µM; in assay [4] (SD), 516 ± 183 µM.
Regarding `CC(C)C[C@H](NC(=O)[C@H](CCCNC(=N)N)NC(=O)[C@@H](NC(=O)[C@H](CC(=O)O)NC(=O)[C@H](CCC(N)=O)NC(=O)[C@@H](NC(=O)[C@H](CCC(=O)O)NC(=O)[C@H](CCC(=O)O)NC(=O)[C@H](CCC(=O)O)NC(=O)[C@@H](N)[C@@H](C)O)C(C)C)[C@@H](C)O)C(=O)O` [CFTR10, reference compound], the Ki worked out at 0.45 ± 0.02 µM in assay [1] (SD) and 1.9 ± 0.1 µM in assay [3] (SD).

B1: NHERF2 PDZ2 (protein)
chain: LRPRLCHLRKGPQGYGFNLHSDKSRPGQYIRSVDPGSPAARSGLRAQDRLIEVNGQNVEGLRHAEVVASIKAREDEARLLVVDPETD
Regarding B1, the Kd with F*-iCAL36 is over 1 mM. In addition, the Ki is 19.8 µM with SSR510; 109 µM with iCAL056; 10 µM with SSR56; 100 nM with CFTR10; over 5 mM in the assay with iCAL366; 433 µM in the assay with iCAL368. Also, the Ki is over 3 mM with iCAL3610, 246 µM with iCAL356 and 166 µM in the assay with iCAL066.

B2: NHERF1 PDZ1 (protein)
chain: LPRLCCLEKGPNGYGFHLHGEKGKLGQYIRLVEPGSPAEKAGLLAGDRLVEVNGENVEKETHQQVVSRIRAALNAVRLLVVDPETDE
Turning to B2, the Kd with F*-iCAL36 was over 1 mM. Besides, the inhibitory constant (Ki) is 24.5 µM with SSR510; 914 µM in the assay with iCAL056; 19.3 µM with SSR56; 450 nM with CFTR10; over 5 mM in the assay with iCAL366; over 5000 µM with iCAL368. The Ki with iCAL3610 was over 5 mM; in the assay with iCAL356, 430 µM; with iCAL066 it was 245 µM.

B3: NHERF2 PDZ1 (protein)
chain: RPRLCRLVRGEQGYGFHLHGEKGRRGQFIRRVEPGSPAEAAALRAGDRLVEVNGVNVEGETHHQVVQRIKAVEGQTRLLVVDQETD
On to B3, for which, in the assay with F*-iCAL36, the Kd is over 1 mM. Moreover, the Ki was 38.6 µM with SSR510; 806 µM in the assay with iCAL056; 31.7 µM in the assay with SSR56; 1100 nM with CFTR10; over 5 mM in the assay with iCAL366; 516 µM with iCAL368. In addition, the values for the Ki with iCAL3610, in the assay with iCAL356 and with iCAL066 were over 5 mM, 496 µM and 245 µM, respectively.

B4: NHERF1 PDZ2 (protein)
chain: RPRLCTMKKGPSGYGFNLHSDKSKPGQFIRSVDPDSPAEASGLRAQDRIVEVNGVCMEGKQHGDVVSAIRAGGDETKLLVVDRETDE
B4: the Kd with F*-iCAL36 is over 1 mM. In addition, the Ki with SSR510 was 130 µM; with iCAL056, 1700 µM; with SSR56 it was 50.2 µM; with CFTR10 it was 1900 nM; with iCAL366 it was over 5 mM; with iCAL368 it was over 5000 µM. Moreover, the figures for the Ki with iCAL3610, with iCAL356 and with iCAL066 were over 5 mM, over 5000 µM and 2400 µM, respectively.

For orientation: Ki means the dissociation constant of the complex between target and ligand, obtained from inhibition or displacement. Usually Kd stands for a measure of binding affinity in units of concentration. Read a low Kd as higher affinity.
